Where two headings read alike, the source gives them in different places.
Legend:
ROP18 = ROP18 (Toxoplasma gondii, UniProt Q2PAY2); test: biochemical
RAW 264.7 macrophages = test: MTS-based cell growth assay; conditions: Mus musculus, RAW264.7, 48 h, read-out: EC50 growth inhibition (MTS)
[1] = system: ROP18 function in T. gondii infected RAW macrophages (Irga6 recruitment to PVM); test: Irga6; format: cell-based, Toxoplasma gondii; conditions: 10 μM; for proportion of Irga6 positive vacuoles, visual scoring, Δrop18 parasites: Δrop18, IFN-γ-activated RAW macrophages; for amount of Irga6 recruitment, quantitative immunofluorescence, Δrop18 parasites: Δrop18, vs DMSO vehicle
Procedure, shortened: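 RAW264.7 macrophages on coverslips (10^5/well) primed 24 h with 100 U/ml mouse IFNγ plus 1 ng/ml LPS. RH Δku80 tachyzoites (wild type or rop18-disrupted) at 10^5/ml pretreated 30 min at 37°C with 10 μM test compound or 0.1% DMSO, then invaded 30 min. Formaldehyde-fixed, Triton-permeabilized, stained for TgAldolase and Irga6 (mAb 10D7). Irga6-positive vacuoles scored visually; intensity quantified over parasite/PVM region.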

TBK1 = conditions: 1 μM; ref GSK PKIS profiling (Table S1); cited from earlier work
MELK = conditions: 1 μM; ref GSK PKIS profiling (Table S1); cited from earlier work
CDK3/cyclinE = conditions: 1 μM; ref GSK PKIS profiling (Table S1); cited from earlier work
CDK2 = conditions: 0.1 μM; ref GSK PKIS profiling (Figure S5); cited from earlier work
PDGFRα = conditions: 0.1 μM; ref GSK PKIS profiling (Figure S5); cited from earlier work
PDGFRβ = conditions: 0.1 μM; ref GSK PKIS profiling (Figure S5); cited from earlier work
RAW264.7 macrophages [2] = test: LDH release cytotoxicity; format: cell-based, mouse; conditions: 4 h incubation, 20 μM
P. falciparum = conditions: 2 μM; cited from earlier work
[3] = system: HepG2 hepatocarcinoma cells; conditions: 10 μM (48 h stated for compound 10); cited from earlier work
RAW264.7 macrophages [4] = test: Phase contrast microscopy of host cell morphology; format: cell-based, mouse; conditions: 10 μM, in as little as 30 min; rounding up and vesiculation
P. falciparum 3D7 strain = conditions: 2 μM, 48 h; cited from earlier work
[5] = system: P. falciparum Dd2 strain (a multidrug resistant strain); conditions: 2 μM, 48 h; cited from earlier work
[6] = IC50 μM FL-8, substrate peptide FL-8, same assay conditions as primary screen
[7] = IC50 μM FL-E, substrate peptide FL-E, same assay conditions as primary screen

Chain of ROP18 (Q2PAY2 98-554): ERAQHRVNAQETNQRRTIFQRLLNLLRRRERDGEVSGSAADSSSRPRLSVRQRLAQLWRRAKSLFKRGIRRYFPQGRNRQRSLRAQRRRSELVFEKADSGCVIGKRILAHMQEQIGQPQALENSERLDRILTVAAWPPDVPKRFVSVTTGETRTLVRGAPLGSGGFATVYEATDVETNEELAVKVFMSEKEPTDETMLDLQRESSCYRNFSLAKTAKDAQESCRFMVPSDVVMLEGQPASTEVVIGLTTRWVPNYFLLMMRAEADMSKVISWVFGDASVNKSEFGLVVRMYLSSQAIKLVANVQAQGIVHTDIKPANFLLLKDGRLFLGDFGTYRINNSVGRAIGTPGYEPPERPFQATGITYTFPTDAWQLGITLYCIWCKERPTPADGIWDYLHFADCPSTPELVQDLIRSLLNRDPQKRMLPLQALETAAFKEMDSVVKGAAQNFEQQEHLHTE

Structure (SMILES): NS(=O)(=O)c1ccc(N/C=C2\C(=O)Nc3ccc4ncsc4c32)cc1 [Compound 1, 4-[(7-hydroxy-6H-pyrrolo[2,3-g][1,3]benzothiazol-8-yl)methyleneamino]benzenesulfonamide]
- IC50 (ROP18; [6]): 1.21 µM
- IC50 (ROP18; [7]): 2.48 µM

Structure (SMILES): CC(C)COC(=O)c1ccc2c(c1)/C(=C/Nc1ccc(S(N)(=O)=O)cc1)C(=O)N2 [Compound 2, isobutyl 2-hydroxy-3-[(4-sulfamoylphenyl)iminomethyl]-1H-indole-5-carboxylate]
- Ki (ROP18): 0.13 µM
- IC50 (ROP18; [6]): 0.51 µM
- IC50 (ROP18; [7]): 0.29 µM
- EC50 (RAW 264.7 macrophages): 7.4 µM
- proportion of Irga6 positive vacuoles, visual scoring, Δrop18 parasites ([1]; vs DMSO vehicle): did not lead to a significant increase or decrease
- amount of Irga6 recruitment, quantitative immunofluorescence, Δrop18 parasites [1]: did not lead to a significant increase or decrease
- inhibition of TBK1 (TBK1): > 90%
- inhibition of MELK (MELK): > 90%
- inhibition of CDK3/cyclinE (CDK3/cyclinE): > 90%
- inhibition of CDK2 (CDK2): > 50%
- inhibition of PDGFRα (PDGFRα): > 50%
- inhibition of PDGFRβ (PDGFRβ): > 50%

Structure (SMILES): CC(C)(CO)CNC(=O)c1ccc2c(c1)C(=NNc1ccc(S(N)(=O)=O)cc1)C(=O)N2 [Compound 3, 2-hydroxy-N-(3-hydroxy-2,2-dimethyl-propyl)-3-(4-sulfamoylphenyl)azo-1H-indole-5-carboxamide]
- IC50 (ROP18; [6]): 0.65 µM
- IC50 (ROP18; [7]): 0.19 µM

Structure (SMILES): NS(=O)(=O)c1ccc(NN=C2C(=O)Nc3ccc(C(=O)NCc4ccncc4)cc32)cc1 [Compound 4, 2-hydroxy-N-(4-pyridylmethyl)-3-(4-sulfamoylphenyl)azo-1H-indole-5-carboxamide]
- IC50 (ROP18; [6]): > 10 µM
- IC50 (ROP18; [7]): 2.66 µM

Structure (SMILES): O=S1(=O)CCc2ccc(Nc3nc(NC4CCNC4)nc4ccnc(O)c34)cc21 (stereo not shown) [Compound 5, 4-[(1,1-dioxo-2,3-dihydrobenzothiophen-6-yl)amino]-2-(pyrrolidin-3-ylamino)pyrido[4,3-d]pyrimidin-5-ol]
- IC50 (ROP18; [6]): > 10 µM
- IC50 (ROP18; [7]): 4.02 µM

Structure (SMILES): Oc1nccc2nc(NC3CCNC3)nc(Nc3cc(Cl)cc(Cl)c3)c12 (stereo not shown) [Compound 6, 4-(3,5-dichloroanilino)-2-(pyrrolidin-3-ylamino)pyrido[4,3-d]pyrimidin-5-ol]
- IC50 (ROP18; [6]): > 10 µM
- IC50 (ROP18; [7]): 7.49 µM

Structure (SMILES): O=c1[nH]ccc2nc(NC3CCCNC3)nc(Nc3ccc(S(=O)(=O)N4CCOCC4)cc3)c12 (stereo not shown) [Compound 7, 4-(4-morpholinosulfonylanilino)-2-(3-piperidylamino)pyrido[4,3-d]pyrimidin-5-ol]
- Ki (ROP18): 0.27 µM
- IC50 (ROP18; [6]): 0.4 µM
- IC50 (ROP18; [7]): 0.18 µM
- EC50 (RAW 264.7 macrophages): 14.2 µM
- increase in LDH release (RAW264.7 macrophages [2]): 12%
- proportion of Irga6 positive vacuoles, visual scoring, wild type parasites ([1]; wild type (RH), IFN-γ-activated RAW macrophages, vs DMSO vehicle): did not result in a significant increase
- amount of Irga6 recruitment, quantitative immunofluorescence, wild type parasites ([1]; wild type (RH), vs DMSO vehicle): no significant increase
- proportion of Irga6 positive vacuoles, visual scoring, Δrop18 parasites ([1]; vs DMSO vehicle): caused a reduction
- amount of Irga6 recruitment, quantitative immunofluorescence, Δrop18 parasites [1]: significantly lower
- inhibition of P. falciparum growth (P. falciparum): > 95%
- growth inhibition of HepG2 cells [3]: 13%

Structure (SMILES): NS(=O)(=O)CCc1cccc(Nc2nccc(-c3c(-c4cccc(NC(=O)c5c(F)cccc5F)c4)nn4ccccc34)n2)c1 [Compound 8, 2,6-difluoro-<I>N</I>-[3-[3-[2-[3-(2-sulfamoylethyl)anilino]pyrimidin-4-yl]pyrazolo[1,5-a]pyridin-2-yl]phenyl]benzamide]
- IC50 (ROP18; [6]): 0.63 µM
- IC50 (ROP18; [7]): 0.94 µM

Structure (SMILES): CS(=O)(=O)Cc1ccc(Nc2nccc(-c3c(-c4cccc(NC(=O)C5CCCCC5)c4)nn4ncccc34)n2)cc1 [Compound 9, <I>N</I>-[3-[3-[2-[4-(methylsulfonylmethyl)anilino]pyrimidin-4-yl]pyrazolo[1,5-b]pyridazin-2-yl]phenyl]cyclohexanecarboxamide]
- IC50 (ROP18; [6]): > 10 µM
- IC50 (ROP18; [7]): > 10 µM

Structure (SMILES): CS(=O)(=O)Cc1ccc(Nc2nccc(-c3c(-c4cccc(NC(=O)c5c(F)cccc5F)c4)nn4ccccc34)n2)cc1 [Compound 10, 2,6-difluoro-<I>N</I>-[3-[3-[2-[4-(methylsulfonylmethyl)anilino]pyrimidin-4-yl]pyrazolo[1,5-a]pyridin-2-yl]phenyl]benzamide]
- IC50 (ROP18; [6]): 2.83 µM
- IC50 (ROP18; [7]): 1 µM
- EC50 (RAW 264.7 macrophages): 1.3 µM
- morphological damage to the host cells (RAW264.7 macrophages [4]): rapid morphological damage
- inhibition of 3D7 strain (P. falciparum 3D7 strain): 99%
- inhibition of Dd2 strain [5]: 75%
- growth inhibition of HepG2 cells [3]: 78%

Structure (SMILES): COc1ccc(NC(=O)Nc2nc(SCC(=O)C(C)(C)C)ns2)cc1 [Compound 11, 1-[3-(3,3-dimethyl-2-oxo-butyl)sulfanyl-1,2,4-thiadiazol-5-yl]-3-(4-methoxyphenyl)urea]
- IC50 (ROP18; [6]): > 10 µM
- IC50 (ROP18; [7]): 6.44 µM

Structure (SMILES): Cc1cccc(Nc2nc(NC3CCCCC3N)ncc2C(N)=O)c1 (stereo not shown) [Compound 13, 2-[(2-aminocyclohexyl)amino]-4-(3-methylanilino)pyrimidine-5-carboxamide]
- IC50 (ROP18; [6]): > 10 µM
- IC50 (ROP18; [7]): 6.66 µM

Structure (SMILES): C[C@]12O[C@H](C[C@]1(O)CO)n1c3ccccc3c3c4c(c5c6ccccc6n2c5c31)CNC4=O [Compound 14, (5S,6S,8R)-6-hydroxy-6-(hydroxymethyl)-5-methyl-5,6,7,8,14,15-hexahydro-13H-16-oxa-4b,8a,14-triaza-5,8-methanodibenzo[b,h]cycloocta[jkl]cyclopenta[e]-as-indacen-13-one, reference compound]
- IC50 (ROP18): 0.16 µM

From publication PMC4930114 (ACS infectious diseases, 2015)
